Ba/F3 V617F tox – reduce viability of Ba/F3 cells dependent on JAK2V617F. inhibition, % at 5.6 µM. AID 1446. actives 1.1% (n = 220,000). Ba/F3 EpoR-JAK2V617F viability, ATP luminescence;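 active means inhibition above the campaign mean plus 3 SD over all tested compounds, cut at about 24% in these data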;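 further: cytokine-independent growth of Ba/F3 cells driven by EpoR plus mutant JAK2; 0% = DMSO-treated cells and 100% = JAK inhibitor I control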
b-catenin transl – modulators of beta-catenin nuclear translocation. actives 0.3% (n = 190,000). HeLa beta-catenin nuclear translocation, immunofluorescence imaging. nuclear translocation activity, % at 5 µM;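 active means nuclear translocation activity above 50% at 5 µM, with a well cell count of 50 or more; inconclusive means wells under 50 cells across six images, flagged as toxic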;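 further: per-cell ratio of nuclear to cytoplasmic median beta-catenin stain intensity; plate controls were DMSO negative control for no effect and GSK-3 inhibitor IX positive control for full effect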
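System: Human HeLa cells, endogenous beta-catenin | Compound dosing: 5 µM primary, 0.02–20 µM confirmation | Timing: 24 h compound exposure at 37°C, 5% CO2 | Measured by: Fluorescence imaging of beta-catenin antibody stain plus DAPI | Read-out basis: % activation of per-cell nuclear versus cytoplasmic median beta-catenin signal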
MT stabilizer – microtubule stabilization, imaging screen | HeLa tubulin immunostaining HCS, 24 h; share of cells brighter than vehicle mean+2SD | actives 0.83% (n = 200,000) | % tubulin-high responders, % at 10 µM;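 active means plate Z-score above 3 for both tubulin-high and condensed-nucleus cell shares, with cell loss under 80%, at 10 µM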;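 further: anti alpha tubulin signal scored within the nucleus-defined area of each cell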
APP transl inh – APP translation inhibition; AID 1285; actives 0.82% (n = 190,000); SH-SY5Y APP 5'UTR-luciferase reporter, luminescence; inhibition, % at 2 µM;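 active means inhibition above a set limit, derived from the sample mean plus 3 SD, cut at about 45% in these data; inconclusive means one replicate passes the limit while the other fails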
BaF3 tox – counter-screen for JAK2V617F inhibitors: parental Ba/F3 viability inhibitors; inhibition, % at 5.6 µM; actives 1.1% (n = 220,000); AID 1486; CellTiter-Glo ATP luminescence;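 active means inhibition above a per-campaign cutoff, the mean inhibition of all tested compounds plus 3 SD, cut at about 27% in these data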;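 further: 0% = DMSO wells and 100% = JAK Inhibitor I control wells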
IEC-6 tox – kills IEC-6 intestinal cells in KLF5 counter-screen; IEC-6 cytotoxicity, luminescence viability; inhibition, % at 5 µM; actives 0.78% (n = 290,000); AID 1825;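 further: 0% = plate median of test compound wells and 100% = cytotoxic reference compound wells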
IEC-6 tox confirm – IEC-6 cytotoxicity, confirmation assay; shares compounds with IEC-6 tox; IEC-6 rat intestinal epithelial viability, luminescence; inhibition, % at 5 µM; actives 63% (n = 1,900);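 further: 0% = vehicle and 100% = reference cytotoxic drug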
* hit, by the source's call; ? = inconclusive; . = no result given; ! = a repeat was not active. Shown are actives, neighbours in structure and some others; about 2.2% of the full set was active somewhere. Unless noted, no stated cut-off is given here; in the data, active means inhibition above about 22%; inactive means the rest.

SMILES | Ba/F3 V617F tox | b-catenin transl | MT stabilizer | APP transl inh | BaF3 tox | IEC-6 tox | IEC-6 tox confirm
O=C(COc1ccccc1-c1ccccc1)NN=C1CCCC1 | 2.8 | -1.3 | 3.1 | 82.4* | 5.5 | 53.3* | -8.4
CCOc1ccc(/C=C/c2nc(C#N)c(NCCCOC)o2)cc1 | . | . | . | . | . | 74.2* | 61.0*
COc1cccc(CN2C(=O)C3(C(C#N)=C(N)OC4=C3C(=O)CCC4)c3ccccc32)c1 (centres undefined) | 71.9* | -0.9 | 4.6 | -9.0 | 89.1* | 59.1* | 54.4*
CCS(=O)(=O)CCSc1nc2ccccc2s1 | 1.4 | -3.3 | 2.6 | 2.2 | 2.6 | 4.9 | .
CCc1nc(N)nc(N)c1-c1ccc(Cl)cc1 | 96.6* | . | 2.8 | -9.3 | 97.0* | 49.4* | 35.6*
O=C(OCC(=O)N1CCCC1=O)c1nc(Cl)c(Cl)c(Cl)c1Cl | . | . | . | . | . | 41.7* | 5.3
COc1ccc(NC(=O)Cc2ccccc2F)cn1 | 4.3 | -1.2 | 3.0 | -2.0 | 1.0 | 5.4 | .
COc1cc(-c2noc(C)c2/C=C/c2ccc(N)cc2)cc(OC)c1OC | . | . | . | . | . | 95.6* | 75.7*
CCCCCCCCn1ccc(=N)cc1 | 98.7* | 1.7 | . | . | 90.5* | 42.8* | 43.4*
NC(N)=NC(N)=Nc1ccc2ccccc2c1 | 14.9 | 1.3 | 2.9 | 6.5 | 2.0 | 2.1 | .
Clc1cccc2c1Sc1ccccc1CC2N1CCNCC1 (centres undefined) | 5.8 | 39.5 | 8.3 | 1.9 | 7.8 | 23.4* | 9.1
COc1ccc(CN2C(=NC(=O)COc3ccccc3)SC3CS(=O)(=O)CC32)cc1 (centres undefined) | . | . | . | . | . | 0.6 | .
O=c1cc(-c2ccccc2F)oc2ccccc12 | -4.3 | 1.4 | 2.3 | -64.0 | -0.2 | 5.1 | .
COc1ccc(/C=N/NC(=O)c2[nH]c3ccc(Br)cc3c2-c2ccccc2)c(C(=O)O)c1OC | -3.9 | 0.8 | . | . | 0.4 | 0.4 | .
COc1ccc(-c2noc(CCC(=O)O)n2)cc1 | 0.9 | -1.5 | 2.8 | -12.0 | 2.0 | -2.4 | .
Cc1ccccc1CS(=O)(=O)c1ncc(Cl)c(C(=O)Nc2ccc(F)cc2)n1 | . | . | . | . | . | 60.7* | 9.7
COCc1c(C(=O)N/N=C/c2ccc(C)o2)nnn1-c1nonc1N | . | . | . | . | . | 0.2 | .
Cc1cc([N+](=O)[O-])ccc1NC(=O)c1csc(C)c1C | . | . | . | . | . | -4.1 | .
Cc1cccc(C)c1NC(=O)Nc1cccs1 | -2.0 | . | 1.4 | 6.0 | 0.6 | -1.7 | .
Cn1cc(Br)c(C(=O)N/N=C/c2cc3c(cc2Cl)OCO3)n1 | . | . | . | . | . | -3.6 | .
CCOc1cc(NC(=O)c2ccco2)c(OCC)cc1NC(=O)c1ccco1 | . | . | . | . | . | -7.3 | .
CSc1nnc(-c2ccc(S(=O)(=O)N3CCCCC3)cc2)o1 | . | . | . | . | . | 1.0 | .
CC(=O)Nc1ccc(NC2=C/C(=N/S(=O)(=O)c3cccs3)c3ccccc3C2=O)cc1 | 3.3 | ? | 2.8 | 34.9 | 3.1 | 43.3* | 3.9
COc1ccc(Nc2nc(-c3ccncc3)nc3ccccc23)cc1 | . | . | . | . | . | 30.4* | 18.9
O=C1C(NS(=O)(=O)c2ccc(Br)cc2)=C(N2CCCCC2)C(=O)c2ccccc21 | . | . | . | . | . | 1.1 | .
SMILES | Ba/F3 V617F tox | b-catenin transl | MT stabilizer | APP transl inh | BaF3 tox | IEC-6 tox | IEC-6 tox confirm
O=C(Cc1ccc(-n2cccc2)cc1)NCc1ccccc1Cl | -1.0 | 62.8* | 24.5* | 4.9 | 6.3 | 28.7* | 31.6*
CCn1c(SCc2nc(-c3ccccc3)no2)nnc1-c1ccco1 | -2.1 | 1.8 | 3.3 | 2.6 | 4.7 | -3.3 | .
COc1ccc(C)cc1Nc1c2c(nc3ccccc13)CCC2 | . | . | . | . | . | 88.4* | 55.4*
CC1(c2cccc(Br)c2)NC(=O)NC1=O (centres undefined) | . | . | . | . | . | -1.6 | .
COC(=O)Cn1c(CN2CCN(C(=O)c3ccco3)CC2)nc2c1c(=O)n(C)c(=O)n2C | . | . | . | . | . | -2.1 | .
CCOc1ccc(/C=C/c2nc(C#N)c(NCCCN(C)C)o2)cc1 | . | . | . | . | . | 3.1 | .
Cc1cc(C)cc(C(=O)N2CC(=O)Nc3ccccc32)c1 | 78.0* | 153.9* | 28.0* | 91.5* | 82.1* | 88.6* | 56.8*
O=C(Nc1ccc(F)cc1)c1nc(S(=O)(=O)Cc2ccccc2)ncc1Cl | . | . | . | . | . | 90.7* | 11.8
COCCNC(=S)N/N=C(\C)c1ccccc1O | 1.4 | -2.1 | 2.3 | 78.6* | 8.7 | 85.2* | 17.8
O=C(COc1cccc(NC(=O)c2cccc([N+](=O)[O-])c2)c1)c1ccc(F)cc1 | -1.4 | -1.9 | 0.8 | . | 8.5 | 0.8 | .
Fc1ccc(N2CCN(Cc3cn[nH]c3-c3ccccc3)CC2)cc1 | 1.9 | 0.4 | . | . | -0.5 | 7.6 | .
COc1ccc(/C=N/NC(=O)c2cc3c(OC)ccc(OC)c3[nH]2)cc1O | . | . | . | . | . | 40.1* | 19.6
CCCC(=O)N1CCN(c2ccc(NC(=O)c3ccc(Br)o3)cc2)CC1 | -0.5 | -1.7 | 2.4 | -7.3 | 5.0 | -4.1 | .
CC(C)Cc1ccc(C(C)C(N)=NCCc2ccccc2)cc1 (centres undefined) | . | . | . | . | . | 64.0* | 98.7*
O=C(O)c1cc([N+](=O)[O-])ccc1N1CCCCC1 | 2.5 | 1.7 | 2.4 | 9.8 | 8.9 | 2.3 | .
Cc1cccc(OCCSc2nc3ccccc3n2CCC(=O)O)c1 | . | . | . | . | . | -4.3 | .
COc1cccc(Nc2nc(N)nc(-c3oc4ccccc4c3C)n2)c1 | 12.0 | . | 9.5 | 75.9* | 13.6 | 24.7* | 34.6*
Cc1ccc2nsnc2c1NC(=O)c1ccc([N+](=O)[O-])o1 | . | . | . | . | . | 96.2* | 28.3*
CC(NC(=O)c1ccc(C(C)(C)C)cc1)C(c1cccs1)N1CCOCC1 (centres undefined) | . | . | . | . | . | 4.4 | .
CCN(c1ccccc1)S(=O)(=O)c1ccc(NC(=O)c2nc(S(C)(=O)=O)ncc2Cl)cc1 | . | . | . | . | . | 99.8* | 12.0
COc1ccc2ccccc2c1/C=N/Nc1ccc(Cl)c(C(=O)O)c1 | . | . | . | . | . | -3.7 | .
COc1ccc(NC(=O)c2nc(S(=O)(=O)Cc3cccc(C)c3)ncc2Cl)c(OC)c1 | . | . | . | . | . | 65.7* | 20.1
CC(C)NC1=C(Cl)C(=O)c2ccccc2C1=O | 3.8 | . | 1.0 | -1.4 | 7.3 | 44.3* | 16.5
OC(c1cc(C(F)(F)F)nc2c(Cl)cc(Cl)cc12)C1CCCCN1 (centres undefined) | 2.8 | -3.0 | . | . | 0.0 | 0.3 | .
O=C(Nc1ccccc1N1CCN(C(=O)c2ccccc2)CC1)c1ccc([N+](=O)[O-])o1 | . | . | . | . | . | 27.6* | 12.4
COc1cccc(C(=O)Nc2ccc(F)cc2F)c1 | 4.1 | . | 1.9 | -31.9 | 9.7 | -2.3 | .
Cc1cc(NCCCn2ccnc2)n2ncc(-c3ccc(Cl)cc3)c2n1 | 4.3 | . | 4.3 | -253.3 | 11.8 | 33.3* | 26.8*
CCN(CC)C(=O)Cn1cc(C(=O)C(=O)N2CCN(c3ccc([N+](=O)[O-])cc3)CC2)c2ccccc21 | . | . | . | . | . | -1.5 | .
O=C(N/N=C/c1cccnc1)c1cc(-c2ccc(Br)cc2)nc2ccccc12 | . | . | . | . | . | 25.7* | 20.8
Cn1cc([N+](=O)[O-])c(C(=O)Nc2nc(-c3ccc(Cl)cc3)cs2)n1 | 4.5 | 6.9 | 50.5 | 95.9* | 28.3* | 36.6* | 56.4*
